Reference: ChEMBL document CHEMBL4043129, “Design, synthesis and bioactivities of Celecoxib analogues or derivatives” (Bioorg Med Chem, 2017)
Activity calls are given as the source filed them. The rule behind the calls is not given here.

How the values were obtained:
[1] = Dissociation constant, pKa of the compound; format: physicochemical
[2] = biological target: T1, Prostaglandin G/H synthase 2 (Rattus norvegicus, UniProt P35355); assay: Inhibition of COX-2 in rat peritoneal macrophages assessed as reduction in PGE2 production using radiolabelled-arachidonic acid as substrate pretreated for 30 mins followed by substrate addition measured after 30 mins
T1 sequence (P35355 whole entry): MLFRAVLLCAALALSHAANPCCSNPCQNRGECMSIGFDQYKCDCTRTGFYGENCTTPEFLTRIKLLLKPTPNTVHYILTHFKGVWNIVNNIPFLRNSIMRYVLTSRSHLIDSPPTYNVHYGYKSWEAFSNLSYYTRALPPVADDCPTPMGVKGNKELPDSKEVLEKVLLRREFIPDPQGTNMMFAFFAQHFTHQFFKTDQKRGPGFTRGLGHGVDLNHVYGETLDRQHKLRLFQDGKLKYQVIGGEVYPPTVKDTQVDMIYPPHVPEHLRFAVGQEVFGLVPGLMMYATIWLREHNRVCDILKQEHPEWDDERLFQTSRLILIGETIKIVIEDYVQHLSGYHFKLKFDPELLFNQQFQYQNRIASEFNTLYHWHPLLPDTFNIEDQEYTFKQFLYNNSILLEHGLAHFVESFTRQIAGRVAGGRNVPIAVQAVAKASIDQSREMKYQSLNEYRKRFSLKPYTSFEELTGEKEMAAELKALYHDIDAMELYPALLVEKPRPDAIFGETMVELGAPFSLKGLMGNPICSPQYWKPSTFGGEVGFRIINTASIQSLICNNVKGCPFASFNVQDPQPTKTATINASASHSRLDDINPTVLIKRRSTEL

[3] = Selectivity index, ratio of IC50 for COX1 in rat peritoneal macrophages to IC50 for COX2 in rat peritoneal macrophages
How it was run: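 Both IC50s come from gelatin-elicited rat peritoneal macrophages given 0.5% FCS RPMI-1640 for 24 h, then compound for 30 min and arachidonic acid for 30 min. COX-1 was read as 125I-6-keto-PGF1α. For COX-2, cells first had 10% FCS for 1 h, a PBS rinse and […] LPS for 8 h, and supernatant PGE2 was read. Each IC50 is the concentration halving radioactivity.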

[4] = biological target: T2, Prostaglandin G/H synthase 1 (Rattus norvegicus, UniProt Q63921); assay: Inhibition of COX-1 in rat peritoneal macrophages assessed as reduction in [125I]-6-Keto-PGF1alpha production using arachidonic acid as substrate pretreated for 30 mins followed by substrate addition measured after 30 mins
T2 sequence (Q63921 whole entry): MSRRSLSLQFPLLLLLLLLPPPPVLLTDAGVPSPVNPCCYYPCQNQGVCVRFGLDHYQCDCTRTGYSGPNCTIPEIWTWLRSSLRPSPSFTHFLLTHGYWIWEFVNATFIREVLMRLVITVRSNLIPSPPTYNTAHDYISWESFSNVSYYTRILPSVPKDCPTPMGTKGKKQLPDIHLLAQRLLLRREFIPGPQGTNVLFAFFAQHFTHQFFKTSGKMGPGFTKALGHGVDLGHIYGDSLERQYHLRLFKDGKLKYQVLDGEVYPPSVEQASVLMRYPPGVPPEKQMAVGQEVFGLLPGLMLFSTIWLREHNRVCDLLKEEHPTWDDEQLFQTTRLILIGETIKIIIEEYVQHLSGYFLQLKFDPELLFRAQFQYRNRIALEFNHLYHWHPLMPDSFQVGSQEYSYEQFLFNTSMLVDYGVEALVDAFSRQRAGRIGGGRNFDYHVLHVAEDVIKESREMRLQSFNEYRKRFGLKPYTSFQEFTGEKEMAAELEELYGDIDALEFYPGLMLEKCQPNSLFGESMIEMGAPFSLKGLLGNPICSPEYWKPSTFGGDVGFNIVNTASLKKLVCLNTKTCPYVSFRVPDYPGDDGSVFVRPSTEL
How it was run: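 Rat peritoneal macrophages were elicited with 5 mL 0.5% gelatin i.p. and harvested after 5 h. Cells were washed, seeded at 1.0 × 10^6/mL and adhered 24 h at 37 °C, 5% CO2, then kept 24 h in 0.5% FCS RPMI-1640. Compounds at several concentrations were added for 30 min, then arachidonic acid for 30 min. 125I-6-keto-PGF1α was read by kit, and IC50 was taken as the concentration halving radioactivity.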

[5] = Lipid/water partition coefficient, log P of the compound; format: physicochemical
Rattus norvegicus [6] = assay: In-vivo inhibition of COX2 in rat at 20 mg/kg measured after 20 mins; format: functional
Rattus norvegicus [7] = assay: In-vivo inhibition of COX2 in rat at 20 mg/kg measured after 120 mins; format: functional; conditions: 2 h
Rattus norvegicus [8] = assay: In-vivo inhibition of COX2 in rat at 20 mg/kg measured after 60 mins; format: functional; conditions: 1 h
Rattus norvegicus [9] = assay: Anti-inflammatory activity in rat assessed as reduction in PGE2 release at 20 mg/kg measured after 2 hrs; format: functional, organism-based
Rattus norvegicus [10] = assay: In-vivo inhibition of COX2 in rat at 20 mg/kg measured after 40 mins; format: functional
Rattus norvegicus [11] = assay: In-vivo inhibition of COX2 in rat at 20 mg/kg measured after 90 mins; format: functional; conditions: 1.5 h

pKa [1] | IC50 [2] | IC50 [4] | logP [5] | SMILES | Ratio IC50 [3] | inhibition in vivo at 20 mg/kg (Rattus norvegicus [6]) | inhibition in vivo at 20 mg/kg (Rattus norvegicus [7]) | inhibition in vivo at 20 mg/kg (Rattus norvegicus [8]) | Activity (Rattus norvegicus [9]) | inhibition in vivo at 20 mg/kg (Rattus norvegicus [10]) | inhibition in vivo at 20 mg/kg (Rattus norvegicus [11])
7.18 | 1.27 µM | 55.6 µM | 1.68 | CN1C=CN(C2OC(C(F)(F)F)=CN2c2ccc(S(N)(=O)=O)cc2)C=C1 (stereo not given) | 43.8 |  |  |  |  |  | 
7.55 | 0.099 µM | 53.4 µM | 2.41 | CN1C=CN(C2OC(C(Cl)(Cl)Cl)=CN2c2ccc(S(N)(=O)=O)cc2)C=C1 (stereo not given) | 539.3 | 40.6% | 97.9% | 85.9% | Active | 60.9% | 95.4%
7.62 | 8.08 µM | 80.5 µM | 2.77 | CN1C=CC(C2SC(C(F)(F)F)=CN2c2ccc(S(N)(=O)=O)cc2)C=C1 (stereo not given) | 10 |  |  |  |  |  | 
7.09 | 17.4 µM | 95.2 µM | 1.4 | CC1=CN(c2ccc(S(N)(=O)=O)cc2)C(C2C=CN(C)C=C2)O1 (stereo not given) | 5.5 |  |  |  |  |  | 
7.2 | 16.4 µM | 76.9 µM | 1.75 | CC1=CN(c2ccc(S(N)(=O)=O)cc2)C(N2C=CN(C)C=C2)S1 (stereo not given) | 4.8 |  |  |  |  |  | 
7.33 | 0.053 µM | 50.2 µM | 2.05 | CN1C=CC(C2OC(C(F)(F)F)=CN2c2ccc(S(N)(=O)=O)cc2)C=C1 (stereo not given) | 947.5 | 44.6% | 100% | 87.5% | Active | 64.9% | 99.6%
 |  |  |  | Cc1ccc(-c2cc(C(F)(F)F)nn2-c2ccc(S(N)(=O)=O)cc2)cc1 [CELECOXIB] |  | 45.3% | 100% | 89.1% |  | 68.4% | 100%
7.5 | 0.0793 µM | 52.4 µM | 2.38 | CN1C=CN(C2SC(C(F)(F)F)=CN2c2ccc(S(N)(=O)=O)cc2)C=C1 (stereo not given) | 660.3 | 42.5% | 98% | 86.1% | Active | 63.1% | 97.3%
7.63 | 13.7 µM | 83.1 µM | 2.78 | CN1C=CC(C2OC(C(Cl)(Cl)Cl)=CN2c2ccc(S(N)(=O)=O)cc2)C=C1 (stereo not given) | 6.1 |  |  |  |  |  | 
8 | 12.7 µM | 98.2 µM | 3.5 | CN1C=CC(C2SC(C(Cl)(Cl)Cl)=CN2c2ccc(S(N)(=O)=O)cc2)C=C1 (stereo not given) | 7.7 |  |  |  |  |  | 
7.01 | 20.1 µM | 98.5 µM | 1.04 | CC1=CN(c2ccc(S(N)(=O)=O)cc2)C(N2C=CN(C)C=C2)O1 (stereo not given) | 4.9 |  |  |  |  |  | 
7.76 | 11.6 µM | 88.6 µM | 3.13 | CN1C=CN(C2SC(C(Cl)(Cl)Cl)=CN2c2ccc(S(N)(=O)=O)cc2)C=C1 (stereo not given) | 7.7 |  |  |  |  |  | 
 |  |  |  | CN1C=CN(C2NC(C(F)(F)F)=CN2c2ccc(S(N)(=O)=O)cc2)C=C1 (stereo not given) |  |  |  |  | Active |  | 
7.39 | 1.53 µM | 56.9 µM | 2.12 | CC1=CN(c2ccc(S(N)(=O)=O)cc2)C(C2C=CN(C)C=C2)S1 (stereo not given) | 37.1 |  |  |  |  |  | 
 |  |  |  | CC1=CN(c2ccc(S(N)(=O)=O)cc2)C(C2C=CN(C)C=C2)N1 (stereo not given) |  |  |  |  | Active |  | 
